Compound activity: PubChem, The Scripps Research Institute Molecular Screening Center
AHR act = activates the human aryl hydrocarbon receptor. P35869. AHR-responsive luciferase reporter cells, luminescence. hit rate 2.5% among 320,000. activation, % at 5 µM; in the data active = activation above about 47%;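 also: 0% = vehicle wells and 100% = reference agonist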
MC4R ag barr = human MC4R agonism via beta-arrestin; AID 540308; U2OS MC4R beta-arrestin complementation, luminescence; percent of melanotan II response, DMSO zero; P32245; activation, % at 8.9 µM; hit rate 0.98% among 360,000;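 active = activation above a per-plate cutoff, the mean activation of sample wells on that plate plus 3 SD, cut at about 8% in these data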
MC4R antagonist = blocks human MC4R cAMP signaling. P32245. MC4R-expressing cells, MTII-stimulated cAMP, LANCE TR-FRET. inhibition, % at 6.5 µM. hit rate 0.48% among 360,000;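 active = inhibition above its plate's cutoff, the mean of tested wells on that plate plus 3 SD, cut at about 29% in these data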;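 also: 0% = Melanotan II alone and 100% = Melanotan II plus saturating MCL0020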
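Test system: U2OS cells stably expressing human melanocortin 4 receptor (MC4R); also added: Melanotan II challenge; compound: 6.5 µM single dose; timing: 30-min compound preincubation, 1-h Melanotan II challenge, 1-h detection, room temperature; signal: Eu-cAMP/anti-cAMP TR-FRET, emission 671 nm; repeats: one well per compound, no replicates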
GAA850 FXN act = activators of GAA850 frataxin (FXN) promoter | hit rate 0.56% among 360,000 | HEK293 lucGAA850 FXN promoter luciferase reporter, 24 h; percent of 10 µM SAHA response | activation, % at 6 µM;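 active = activation above the average of all compounds screened plus 3 SD, cutoff fixed separately per campaign, cut at about 7.5% in these data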;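 also: 0% = DMSO wells and 100% = 10 µM SAHA wells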
HTR2A ag = mouse HTR2A agonism via beta-arrestin recruitment; P35363; CHO-K1 mHTR2A beta-arrestin complementation, luminescence; percent of 30 µM serotonin response; activation, % at 7.6 µM; hit rate 0.66% among 360,000; AID 624169;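 active = activation above a run cutoff, the mean activation of all tested compounds plus 3 SD, cut at about 14% in these data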;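 also: 0% = plate median of compound wells and 100% = 30 µM serotonin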
U2OS cAMP counter = U2OS forskolin cAMP inhibition counter-screen | inhibition, % at 6.5 µM | parental U2OS, LANCE TR-FRET | shares compounds with MC4R antagonist | hit rate 26% among 1,600 | AID 602193;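 active = mean inhibition over triplicates above the low-control well mean plus 3 SD, set per campaign, cut at about 13% in these data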;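 also: signal is single emission at 671 nm which falls as cellular cAMP rises; 0% = forskolin-stimulated wells and 100% = buffer without forskolin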
MC4R cAMP antag = human MC4R cAMP antagonism confirmation. inhibition, % at 6.5 µM. MC4R-expressing cells, MTII-stimulated cAMP, TR-FRET. hit rate 27% among 1,600. shares compounds with MC4R antagonist. AID 602195; in the data active = inhibition above about 29%;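 also: 0% = agonist stimulated wells alone and 100% = agonist stimulated wells plus saturating reference antagonist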
* marks the source's active call; other numbers are inactive results; . = no result given; + = active, no number. An excerpt weighted towards active compounds, which were near 4.7% of everything screened.

SMILES	AHR act	MC4R ag barr	MC4R antagonist	GAA850 FXN act	HTR2A ag	U2OS cAMP counter	MC4R cAMP antag
COCCCNC(=O)CC1C[C@H](C(=O)N2CCOCC2)[C@@]2(C)c3[nH]c4ccc(OC)cc4c3CCN2C1=O (stereo not given in full)	.	1	-4	0	-6	.	.
CCOc1ncccc1C(=O)Nc1nc(C(C)(C)C)cs1	59*	8.7*	34*	-1	3	1	-2
O=C(NC(=S)Nc1cccc([N+](=O)[O-])c1)c1ccccc1	2	0	33*	1	2	1	-9
COc1ccc(-c2cc3c(o2)CCCC3OCCN2CCOCC2)cc1 (stereo not given)	.	.	.	.	-4	.	.
CC(C)N1CC2(CC(c3ccc(Cl)cc3Cl)=NO2)CN1C(=O)c1ccc(C(C)(C)C)cc1 (stereo not given)	.	-1	5	1	4	.	.
CC(C)(C)S(=O)(=O)N1C[C@@H]2CC/C=C\C/C=C\2[C@H]1CCO	.	0	4	0	-6	.	.
Cc1cc(Br)c2nc3c(c(C(=O)O)c2c1)CCCCC3	0	3	+	3	4	+	.
COC(=O)[C@]12CCCCC=C1N(Cc1ccc3c(c1)OCO3)C(=O)[C@H](CC(=O)NCc1ccc(C)o1)C2	.	.	.	.	-5	.	.
COc1cc(OC)c(C#N)c(S(=O)(=O)Cc2ccccc2)c1	-2	0	10	1	3	.	.
COc1ccc(OC)c(NC(=O)CCN2C(=O)c3cccc([N+](=O)[O-])c3C2=O)c1	-3	-1	41*	2	-5	13	27
COC(=O)c1cc2ccsc2n1CC(=O)Nc1ccc(N(C)C)cc1	4	-2	20	0	0	.	.
Cc1sc2ncnc(Sc3ccccc3C(=O)O)c2c1C	2	0	97*	1	0	50*	87*
COc1ccc(OC)c2[nH]c(=O)c(CCNS(=O)(=O)c3ccc(F)cc3)cc12	9	3	33*	2	-6	1	-2
Nc1c(C(=O)Nc2ccccc2)sc2nc(-c3ccco3)ccc12	19	-1	14	-3	-2	.	.
CCOC(=O)c1ccc(N/C=C/C(=O)C(C)(C)C)cc1	1	2	30*	2	3	0	0
COc1ccc2oc(C(=O)OCC(=O)Nc3ccccc3)c(C)c2c1	3	-2	-3	0	0	.	.
O=C(O)c1cccc2c1C(=O)c1ccc(N3CCN(Cc4ccc5c(c4)OCO5)CC3)cc1S2(=O)=O	.	2	33*	-1	0	-1	-4
CCC1=NN2C(=N)/C(=C\c3cccn3-c3ccc(C)cc3C)C(=O)N=C2S1	-1	1	44*	1	-1	1	9
CCCCNC(=O)C1C(c2ccccc2)=Nc2ccccc2N1C(=O)c1ccc(C)cc1 (stereo not given)	.	.	.	.	-6	.	.
Cc1ccc(S(=O)(=O)NCC(=O)OCc2nnc(-c3ccccc3)o2)cc1	1	-2	30*	1	-1	13	20
Cc1ccc(C)c(C(O)c2ncc(-c3ccc(Cl)cc3)[nH]2)c1 (stereo not given)	.	-1	1	0	-1	.	.
Cc1ccc(NC(=S)NCc2ccccc2)cc1[N+](=O)[O-]	-3	-1	-2	0	-6	.	.
O=C(OCc1ccccc1F)c1cnc(Cl)c(Cl)c1	1	-2	40*	-3	6	25*	38*
CCOC(=O)C1=C(c2ccccc2)NC(=O)NC1c1ccc(OC)c(OC)c1 (stereo not given)	-1	0	33*	0	6	-1	-7
O=C1COc2ccc(C(=O)COC(=O)c3ncc(Cl)c(Cl)c3Cl)cc2N1	14	5	29*	-1	8	2	1
SMILES	AHR act	MC4R ag barr	MC4R antagonist	GAA850 FXN act	HTR2A ag	U2OS cAMP counter	MC4R cAMP antag
CC1CCCN(c2nc(-c3cccnc3)nc3scc(-c4ccccc4)c23)C1 (stereo not given)	26	0	37*	5	5	0	21
COc1ccc(NC(=O)c2cc([N+](=O)[O-])ccc2N2CCN(C)CC2)cc1	1	1	29*	0	-8	-1	2
COc1cccc(-c2nnc(SCC(=O)Nc3cc(C)ccc3OC)n2N)c1	1	-2	-8	0	1	.	.
CCSC1=C(C#N)C(CC(C)C)C2=C(CCCC2=O)N1 (stereo not given)	-2	-2	34*	-1	-9	1	14
O=[N+]([O-])c1ccc(C23CC4CC(CC(O)(C4)C2)C3)cc1	5	.	.	.	.	.	.
O=C1Nc2ccccc2OCc2c1cccc2[N+](=O)[O-]	-1	0	4	1	5	.	.
c1cncc(Nc2nc(-c3ccncc3)cs2)c1	4	1	21	3	0	.	.
COC(=O)c1ccc(NC(=O)c2ccc(NS(=O)(=O)c3cccc4cccnc34)cc2)cc1	-1	2	30*	-2	-4	-1	2
COC(=O)c1cc(Br)c(N)cc1OC	0	-2	-9	2	5	.	.
Cc1ccc(S(=O)(=O)N2[C@H](c3cccc(Cl)c3)CC(=O)[C@@H]3CN(S(=O)(=O)c4ccccc4C)[C@H](c4ccc(Cl)cc4)C[C@@H]32)cc1	.	0	1	-2	3	.	.
CCOC(=O)C1=C(COC(=O)CNS(=O)(=O)c2ccc(C)c(C)c2)NC(=O)NC1C (stereo not given)	.	-1	30*	-2	-1	10	16
CC(OC(=O)Cn1cc(C(F)(F)F)ccc1=O)C(=O)NC(C)c1ccc(Cl)cc1Cl (stereo not given)	0	-2	17	0	-3	.	.
COc1ccc(/C=N/NC(=O)C2COc3ccccc3O2)cc1OC (stereo not given)	3	2	29*	0	-2	-2	-12
Cc1cc(C=O)c(C)n1-c1cccc(C(=O)O)c1	1	0	33*	1	0	1	3
CC(C)CC(=O)Nc1cccc(-c2csc(-c3ccccc3)n2)c1	17	3	15	-1	-3	.	.
O=C(COc1ccc([N+](=O)[O-])cc1)Nc1ccc2c(c1)OCO2	42	2	32*	3	5	0	2
